Bioassay records from PubChem BioAssay.
Hits are enriched below; roughly 2.2% of the tested compounds scored in any of these assays.
697 NFkB inh: inhibitors of the PMA/ionomycin-induced NF-kB reporter in 697 B cells | 697 B-cell NF-kB luciferase reporter, 16 h | inhibition, % at 4 µM | 330,000 tested, 0.33% active; in the data active = inhibition above about 35%
NR2E3 ag-1: NR2E3 (human) agonism; GST-NR2E3/biotin-RetCOR TR-FRET, 1536-well; inhibition of corepressor binding, % at 4.78 µM; 320,000 tested, 0.12% active;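 active = percent inhibition above the cutoff of mean plus 3 SD of all tested compounds, set per screening campaign, cut at about 20% in these data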
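Test system: GST-NR2E3 and biotin-RetCOR proteins | Quantity: 1.35 nM GST-tagged NR2E3 final | Medium: Tris pH 7.5 | Also added: 7 nM biotin-RetCOR | Dosing: Compound at 4.8 µM, single dose | Timing: 5 h at 4 °C | Detection: Time-resolved FRET | Read-out basis: Percent inhibition | Benchmarks: Biotin wells as high control, 0.6% DMSO wells as low control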
FGF22 binding: binders of recombinant human FGF22 by thermal shift | Q9HCT0 | SYPRO orange fluorescence; percent of sucrose octasulfate shift, DMSO zero | activity (Tm shift, normalised), % at 9.99 µM | 340,000 tested, 1.5% active;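 active = mean Tm shift, scaled 0 neutral to 100 positive control, at about 1.3% or above, every replicate too, limit read from the data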
Target sequence (Q9HCT0 whole entry, looked up): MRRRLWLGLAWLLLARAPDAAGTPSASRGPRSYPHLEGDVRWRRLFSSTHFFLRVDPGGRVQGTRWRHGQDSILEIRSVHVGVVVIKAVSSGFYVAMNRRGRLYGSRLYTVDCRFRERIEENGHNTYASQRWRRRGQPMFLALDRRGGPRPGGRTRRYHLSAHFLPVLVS
NR2E3 ag-2: agonists of human NR2E3 nuclear receptor. AID 602229. inhibition of corepressor binding, % at 3.98 µM. Q9Y5X4. 360,000 tested, 0.35% active. CHO-S Gal4-NCOR/VP16-NR2E3 two-hybrid, luciferase;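 active = inhibition above the mean of all tested compounds plus 3 SD, cut at about 70% in these data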;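 note: higher means lower luciferase signal from less NR2E3 corepressor binding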
Jurkat NFkB inh: inhibitors of the PMA/ionomycin-induced NF-kB reporter in Jurkat cells; AID 435003; inhibition, % at 4 µM; 330,000 tested, 0.53% active; PMA/ionomycin-induced NF-kB luciferase reporter, luminescence; in the data active = inhibition above about 50%
miR-122 sensor: inhibitors of miR-122 in Huh7 cells | Huh7 miR-122 Renilla luciferase sensor, 48 h; neutral wells = 0, positive control = 100 | activation (reporter increase), % at 12.5 µM | 340,000 tested, 0.3% active;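 active = mean replicate activation score at least 90 and every replicate individually at or above 90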;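 note: higher luciferase means less miR-122 activity so hits act as miR-122 inhibitors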
Each line names hits and unclear results; the compound was inactive in the other large screens; [ ] = remark or other dose.

CCCC#Cc1cnc2c(c1)C(=O)N([C@H](C)CO)C[C@@H](C)[C@@H](CN(C)S(=O)(=O)c1cn(C)cn1)O2	none (no result: 697 NFkB inh, NR2E3 ag-1, NR2E3 ag-2, Jurkat NFkB inh)
C[C@@H]1CN([C@H](C)CO)S(=O)(=O)c2ccc(C#Cc3ccccc3)cc2O[C@H]1CN(C)C	none (no result: 697 NFkB inh, NR2E3 ag-1, NR2E3 ag-2, Jurkat NFkB inh)
C[C@H](CO)N1C[C@H](C)[C@@H](CN(C)C(=O)Nc2ccc(C(F)(F)F)cc2)Oc2ncc(C3=CCCC3)cc2C1=O	none (no result: 697 NFkB inh, NR2E3 ag-1, NR2E3 ag-2, Jurkat NFkB inh)
Cn1c(=O)c2[nH]c(NN=Cc3ccc(Br)cc3)nc2n(C)c1=O	none (no result: 697 NFkB inh, NR2E3 ag-1, Jurkat NFkB inh)
COc1ccc(S(=O)(=O)Nc2ccc3c(c2)C(=O)N([C@@H](C)CO)C[C@H](C)[C@H](CN(C)C(=O)Nc2c(C)noc2C)OCCCC[C@H](C)O3)cc1	none (no result: 697 NFkB inh, NR2E3 ag-1, NR2E3 ag-2, Jurkat NFkB inh)
O=C(C[C@@H]1C=C[C@@H](NC(=O)NC2CCCC2)[C@H](CO)O1)NCc1ccc(F)cc1	none (no result: 697 NFkB inh, NR2E3 ag-1, NR2E3 ag-2, Jurkat NFkB inh, miR-122 sensor)
C[C@H](NC(=O)C[C@H]1C[C@H]2c3cc(NS(=O)(=O)c4ccc(F)cc4)ccc3O[C@H]2[C@H](CO)O1)c1ccccc1	none (no result: 697 NFkB inh, NR2E3 ag-1, NR2E3 ag-2, Jurkat NFkB inh)
Cc1ccc(C)n1-c1ccc(C(=O)NCc2ccncc2)cc1	FGF22 binding 44 (no result: miR-122 sensor)
O=C(CSc1nnnn1C1CC1)Nc1cc(S(=O)(=O)N2CCCC2)ccc1Cl	FGF22 binding 43 (no result: NR2E3 ag-1)
Cn1c(CN2CCN(C(=O)c3ccccc3Cl)CC2)nc2cc([N+](=O)[O-])ccc21	FGF22 binding 44
CC(C)N(C(=O)Cn1cc(SCC(=O)NCc2ccco2)c2ccccc21)C(C)C	FGF22 binding 1.7
Cc1ccc(S(=O)(=O)Nc2ccc3c(c2)C(=O)N([C@@H](C)CO)C[C@H](C)[C@@H](CN(C)S(C)(=O)=O)O3)cc1	none (no result: 697 NFkB inh, NR2E3 ag-1, NR2E3 ag-2, Jurkat NFkB inh)
COC(=O)c1ccc(/C=N/NC(=O)C(=O)NCc2ccccc2)cc1	FGF22 binding 43 (no result: miR-122 sensor)
CN(C)CCN(Cc1ccco1)c1ccccn1	FGF22 binding 43 (no result: 697 NFkB inh, NR2E3 ag-1, Jurkat NFkB inh)
CCN(CC)C(=O)[C@H]1C[C@@H]2[C@H](C[C@@H](c3ccccc3)[C@H]1C)N(c1ccc(F)cc1)C(=O)N2CCCOc1ccccc1	FGF22 binding 43 (no result: 697 NFkB inh, NR2E3 ag-1, NR2E3 ag-2, Jurkat NFkB inh, miR-122 sensor)
CCCNC(=O)N1CC2(C1)[C@@H](c1ccccc1)[C@@H](CO)N2C(=O)C1CCCCC1	none (no result: 697 NFkB inh, NR2E3 ag-1, NR2E3 ag-2, Jurkat NFkB inh, miR-122 sensor)
O=C(CCn1cnc(-c2ccccc2)c1-c1ccccc1)N/N=C/c1ccc(O)cc1	none
COc1cccc(NC(=O)CSc2ncc(S(=O)(=O)c3ccccc3)c(=O)[nH]2)c1	FGF22 binding 1.8
C[C@@H]1CN([C@H](C)CO)C(=O)c2cc(NC(=O)Cc3cn(C)c4ccccc34)ccc2O[C@@H]1CN(C)S(=O)(=O)c1ccc(Cl)cc1	miR-122 sensor 101[16.7 µM] (no result: 697 NFkB inh, NR2E3 ag-1, NR2E3 ag-2, Jurkat NFkB inh)
COCC#Cc1ccc2c(c1)O[C@H](CN(C)S(=O)(=O)c1cccc(F)c1)[C@H](C)CN([C@H](C)CO)S2(=O)=O	none (no result: 697 NFkB inh, NR2E3 ag-1, NR2E3 ag-2, Jurkat NFkB inh)
CS(=O)(=O)c1ccc(Cl)c(NC(=O)CSc2nnc(C3CC3)n2C2CC2)c1	FGF22 binding 1.4
CC1=NN(C(N)=S)C(=O)C1N=Nc1ccc(Cl)cc1 (configuration not stated)	none (no result: NR2E3 ag-1)
COC(=O)c1ccccc1S(=O)(=O)N1CCC(C(=O)NCc2ccccn2)CC1	FGF22 binding 43 (no result: 697 NFkB inh, NR2E3 ag-1, Jurkat NFkB inh)
COc1cc(NC(=O)c2cccc(C)c2)c(OC)cc1NC(=O)CN1CCCCC1	FGF22 binding 43 (no result: miR-122 sensor)
COc1ccc(NC(=O)Nc2ccc3c(c2)C(=O)N([C@@H](C)CO)C[C@@H](C)[C@H](CN(C)C(=O)c2ccccc2)OCCCC[C@@H](C)O3)cc1	none (no result: 697 NFkB inh, NR2E3 ag-1, NR2E3 ag-2, Jurkat NFkB inh)
COc1ccc(C(=O)N2CCCC(CCC(=O)NCc3ccc(F)c(F)c3)C2)o1 (configuration not stated)	FGF22 binding 43
CC(C)NC(=O)Nc1ccc2c(c1)CC(=O)N([C@@H](C)CO)C[C@@H](C)[C@H](CN(C)CC1CCCCC1)O2	none (no result: 697 NFkB inh, NR2E3 ag-1, NR2E3 ag-2, Jurkat NFkB inh)
NS(=O)(=O)c1cccc(NC(=O)COC(=O)Cc2ccc(S(=O)(=O)N3CCCCC3)s2)c1	FGF22 binding 43 (no result: miR-122 sensor)
COc1cc(-c2noc(C)c2C#Cc2ccc(N)cc2)cc(OC)c1OC	none
CCOC(=O)C1=C(CS(=O)(=O)c2ccccc2)NC(=O)NC1c1cccc(OC)c1 (configuration not stated)	FGF22 binding 44 (no result: miR-122 sensor)
CC(=O)c1ccc(N2CCN(S(=O)(=O)c3cccc4nsnc34)CC2)cc1	FGF22 binding 43
C=CCNC(=O)/C(C#N)=C/c1cn(-c2ccccc2)nc1-c1ccc(OC)c([N+](=O)[O-])c1	miR-122 sensor 147 (no result: 697 NFkB inh, FGF22 binding, Jurkat NFkB inh)
c1cncc(-c2ccnc3ncnn23)c1	FGF22 binding 43 (no result: miR-122 sensor)
COc1ccc(C(=O)Nc2ccc(NC(=O)c3cccs3)c(OC)c2)cc1Cl	none
